Assay results: ChEMBL document CHEMBL1142515, “Synthesis and evaluation of structurally constrained quinazolinone derivatives as potent and selective histamine H3 receptor inverse agonists” (J Med Chem, 2008)
pIC50, pKi: −log10 of the molar value. One block for each compound: values may come before it.

Tests used:
[1] = target: T1, Histamine H3 receptor (Homo sapiens, UniProt Q9Y5N1); test: Antagonist activity at human cloned histamine H3 receptor expressed in CHO-K1 cells assessed as inhibition of R-alpha-methylhistamine-induced [35S]GTPgammaS binding; type: functional, cell-based
[2] = target: Voltage-gated inwardly rectifying potassium channel KCNH2 (Homo sapiens, UniProt Q12809); test: Antagonist activity at human ERG in HEK293 cells assessed as inhibition of [35S]N-[(4R)-1'-[(2R)-6-cyano-1,2,3,4-tetrahydro-2-naphthalenyl]-3,4-dihydro-4-hydroxyspiro[2H-1-benzopyran-2,4'-piperidin]-6-yl]methanesulfonamide binding
[3] = Plasma clearance in Sprague-Dawley rat at 1 mg/kg, iv; type: ADME, organism-based; design: dose 1 mg/kg, route intravenous
Procedure, shortened: (§1)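 Male SD rats, male Beagle dogs, male rhesus monkeys given single doses iv (PEG400/EtOH/H2O 50/10/40) or po by gavage (0.5% methylcellulose suspension). Rats 1 mg/kg iv and 3 mg/kg po; dogs and monkeys 0.3 mg/kg iv and 1 mg/kg po. Plasma sampled at multiple times up to 24 h, deproteinized with ethanol plus internal standard. Mean of n = 3 animals/dose.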

[4] = Plasma clearance in Beagle dog at 0.3 mg/kg, iv; type: ADME, organism-based, Canis lupus familiaris; design: dose 0.3 mg/kg, route intravenous; procedure, shortened: as §1
[5] = AUC (0 to infinity) in Sprague-Dawley rat at 3 mg/kg, po; type: ADME, organism-based; design: time infinity, dose 3 mg/kg, route oral; details: plasma; procedure, shortened: as §1
[6] = AUC (0 to infinity) in Beagle dog at 1 mg/kg, po; type: ADME, organism-based, Canis lupus familiaris, Plasma; design: time infinity, dose 1 mg/kg, route oral; details: Beagle, plasma; procedure, shortened: as §1
[7] = system: Rhesus monkey; test: AUC (0 to infinity) in rhesus monkey at 1 mg/kg, po; type: ADME, organism-based, Macaca mulatta, Plasma; design: time infinity, dose 1 mg/kg, route oral; details: in vivo; procedure, shortened: as §1
[8] = Cmax in Sprague-Dawley rat at 1 mg/kg, iv and 3 mg/kg, po; type: ADME, organism-based; details: in vivo; procedure, shortened: as §1
[9] = Cmax in Beagle dog at 0.3 mg/kg, iv and 1 mg/kg, po; type: ADME, organism-based, Canis lupus familiaris; details: in vivo; procedure, shortened: as §1
[10] = Cmax in rhesus monkey at 0.3 mg/kg, iv and 1 mg/kg, po; type: ADME, organism-based, Macaca mulatta; details: in vivo; procedure, shortened: as §1
[11] = Oral bioavailability in Sprague-Dawley rat at 3 mg/kg; type: ADME, organism-based; details: in vivo; procedure, shortened: as §1
[12] = Oral bioavailability in Beagle dog at 1 mg/kg; type: ADME, organism-based, Canis lupus familiaris; details: Beagle, in vivo; procedure, shortened: as §1
[13] = system: Rhesus monkey; test: Oral bioavailability in rhesus monkey at 1 mg/kg; type: ADME, organism-based, Macaca mulatta; details: in vivo; procedure, shortened: as §1
[14] = Plasma concentration in Sprague-Dawley rat at 10 mg/kg, po after 2 hrs; type: ADME, organism-based; design: dose 10 mg/kg, route oral
Procedure, shortened: (§2)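 Male SD rats dosed orally at 10 mg/kg. Plasma, brain and CSF concentrations determined 2 h after dosing. Brain/plasma ratio taken from these levels. Mean of n = 3 animals.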

[15] = system: Brain; test: Drug level in Sprague-Dawley rat brain at 10 mg/kg, po after 2 hrs; type: ADME, organism-based; design: dose 10 mg/kg, route oral; details: in vivo; procedure, shortened: as §2
[16] = Drug level in Sprague-Dawley rat cerebrospinal fluid at 10 mg/kg, po after 2 hrs; type: ADME, organism-based; design: dose 10 mg/kg, route oral; details: read-out: Drug uptake; procedure, shortened: as §2
[17] = Ratio of drug level in brain to plasma in Sprague-Dawley rat at 10 mg/kg, po after 2 hrs; type: ADME, organism-based; design: dose 10 mg/kg, route oral; details: read-out: BPR; procedure, shortened: as §2
[18] = Ratio of drug level in cerebrospinal fluid to brain in Sprague-Dawley rat at 10 mg/kg, po after 2 hrs; type: ADME, organism-based, CSF/Brain; design: dose 10 mg/kg, route oral; details: in vivo
[19] = system: LLC-PK1; test: Ratio of permeability from apical to basolateral side over basolateral to apical side in pig LLC-PK1 cells expressing human MDR1; type: ADME, cell-based, Sus scrofa
[20] = system: LLC-PK1; test: Ratio of permeability from apical to basolateral side over basolateral to apical side in pig LLC-PK1 cells expressing mouse MDR1a; type: ADME, cell-based, Sus scrofa
[21] = target: T1, Histamine H3 receptor; test: Displacement of [3H]N-alpha-methylhistamine from human recombinant histamine H3 receptor expressed in CHO-K1 cells; type: cell-based
[22] = target: Histamine H3 receptor (Rattus norvegicus, UniProt Q9QYN8); test: Displacement of [3H]N-alpha-methylhistamine from rat recombinant histamine H3 receptor expressed in HEK293 cells; type: cell-based
[23] = target: Histamine H3 receptor (Mus musculus, UniProt P58406); test: Displacement of [3H]N-alpha-methylhistamine from mouse recombinant histamine H3 receptor
[24] = system: Rattus norvegicus; test: Increase in tele-methylhistamine level in po dosed Sprague-Dawley rat brain after 2 hrs relative to control; type: functional, organism-based
Procedure, shortened: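 Male SD rats given vehicle (0.5% methylcellulose) or compound po at 1, 3, 10 mg/kg, co-dosed with pargyline ip. Decapitated at 2 h and brains homogenized. tele-Methylhistamine measured by HPLC with fluorometry after solid-phase extraction. Mean ± SE from five experiments. Compared with vehicle by ANOVA with Dunnett's test.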

[25] = system: Rattus norvegicus; test: Ex vivo receptor occupancy of histamine H3 receptor in Sprague-Dawley rat assessed as drug level in brain at 1 mg/kg, po after 2 hrs; type: functional
Procedure, shortened: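 Male SD rats given vehicle or 1 mg/kg compound by oral gavage and decapitated at 2 h. Striatal sections (20 μm) incubated 10 min at room temperature with 400 pM tritiated H3 inverse agonist radioligand in sodium phosphate buffer. Nonspecific binding defined with 10 μM R-α-methylhistamine. Beta-Imager exposure 6 h. Drug levels measured by LC-MS/MS.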

[26] = Ex vivo drug level in wild type mdr1a (+/+) CF1 mouse plasma at 0.3 mg/kg, po after 2 hrs; type: ADME, organism-based; design: dose 0.3 mg/kg, route oral; details: read-out: Drug uptake
Procedure, shortened: (§3)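 Female mdr1a (+/+) and mdr1a (−/−) CF-1 mice dosed by oral gavage. Terminal blood and whole brain collected 2 h later. Brain homogenized by ultrasonication in 4 volumes water. Plasma and brain deproteinized with ethanol plus internal standard, then measured by LC-MS/MS (positive ESI, MRM). Mean ± SE, n = 3. Brain/plasma ratios calculated from mean values.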

[27] = Ex vivo drug level in mdr1a (-/-) deficient CF1 mouse plasma at 0.3 mg/kg, po after 2 hrs; type: ADME, organism-based; design: dose 0.3 mg/kg, route oral; details: read-out: Drug uptake; procedure, shortened: as §3
[28] = system: Brain; test: Ex vivo drug level in wild type mdr1a (+/+) CF1 mouse brain at 0.3 mg/kg, po after 2 hrs; type: ADME, organism-based; design: dose 0.3 mg/kg, route oral; procedure, shortened: as §3
[29] = system: Brain; test: Ex vivo drug level in mdr1a (-/-) deficient CF1 mouse brain at 0.3 mg/kg, po after 2 hrs; type: ADME, organism-based; design: dose 0.3 mg/kg, route oral; procedure, shortened: as §3
[30] = Ratio of drug level brain to plasma in mdr1a (-/-) deficient CF1 mouse at 0.3 mg/kg, po after 2 hrs; type: ADME, organism-based; design: dose 0.3 mg/kg, route oral; details: read-out: BPR; procedure, shortened: as §3
[31] = system: Mus musculus; test: Ex vivo receptor occupancy of histamine H3 receptor expressed in po dosed wild type CF1 mouse plasma assessed by brain occupancy/brain to plasma ratio after 2 hrs; type: functional
Procedure, shortened: (§4)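 Female wild-type and mdr1a (−/−) CF-1 mice given vehicle or compound po (0.1–3 mg/kg) and decapitated at 2 h. Coronal striatal sections (20 μm) incubated 10 min at room temperature with 400 pM tritiated quinazolinone H3 inverse agonist radioligand in sodium phosphate buffer. Nonspecific binding defined with 10 μM R-α-methylhistamine. Sections imaged 6 h by beta-Imager. Brain Occ90 obtained from occupancy versus brain concentration. Plasma Occ90 = brain Occ90/brain-to-plasma ratio.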

[32] = system: Mus musculus; test: Ex vivo receptor occupancy of histamine H3 receptor expressed in po dosed MDR1a deficient CF1 mouse plasma assessed by brain occupancy/brain to plasma ratio after 2 hrs; type: functional; procedure, shortened: as §4
[33] = system: Mus musculus; test: Ex vivo receptor occupancy of histamine H3 receptor expressed in wild type po dosed CF1 mouse brain after 2 hrs; type: functional; procedure, shortened: as §4
[34] = target: Histamine H1 receptor (Homo sapiens, UniProt P35367); test: Inhibition of human histamine H1 receptor
[35] = target: Histamine H2 receptor (Homo sapiens, UniProt P25021); test: Inhibition of human histamine H2 receptor
[36] = target: Histamine H4 receptor (Homo sapiens, UniProt Q9H3N8); test: Inhibition of human histamine H4 receptor
[37] = Ratio of drug level brain to plasma in wild type mdr1a (+/+) CF1 mouse at 0.3 mg/kg, po after 2 hrs; type: ADME, organism-based; design: dose 0.3 mg/kg, route oral; details: read-out: BPR; procedure, shortened: as §3

T1 sequence (Q9Y5N1 whole entry): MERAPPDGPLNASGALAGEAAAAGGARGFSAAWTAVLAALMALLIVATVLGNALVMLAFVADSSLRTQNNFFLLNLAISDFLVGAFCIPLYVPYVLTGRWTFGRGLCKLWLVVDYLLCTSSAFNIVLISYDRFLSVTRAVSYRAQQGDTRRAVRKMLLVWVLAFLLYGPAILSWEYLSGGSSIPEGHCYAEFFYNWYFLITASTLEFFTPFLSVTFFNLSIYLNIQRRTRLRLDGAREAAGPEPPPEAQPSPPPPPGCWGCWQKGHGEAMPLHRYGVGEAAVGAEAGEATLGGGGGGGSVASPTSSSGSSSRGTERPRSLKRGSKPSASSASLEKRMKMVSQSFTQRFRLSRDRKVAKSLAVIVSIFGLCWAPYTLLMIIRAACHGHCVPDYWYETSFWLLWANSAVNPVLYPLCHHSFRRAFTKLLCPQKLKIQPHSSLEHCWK
Voltage-gated inwardly rectifying potassium channel KCNH2, sequence (Q12809 whole entry): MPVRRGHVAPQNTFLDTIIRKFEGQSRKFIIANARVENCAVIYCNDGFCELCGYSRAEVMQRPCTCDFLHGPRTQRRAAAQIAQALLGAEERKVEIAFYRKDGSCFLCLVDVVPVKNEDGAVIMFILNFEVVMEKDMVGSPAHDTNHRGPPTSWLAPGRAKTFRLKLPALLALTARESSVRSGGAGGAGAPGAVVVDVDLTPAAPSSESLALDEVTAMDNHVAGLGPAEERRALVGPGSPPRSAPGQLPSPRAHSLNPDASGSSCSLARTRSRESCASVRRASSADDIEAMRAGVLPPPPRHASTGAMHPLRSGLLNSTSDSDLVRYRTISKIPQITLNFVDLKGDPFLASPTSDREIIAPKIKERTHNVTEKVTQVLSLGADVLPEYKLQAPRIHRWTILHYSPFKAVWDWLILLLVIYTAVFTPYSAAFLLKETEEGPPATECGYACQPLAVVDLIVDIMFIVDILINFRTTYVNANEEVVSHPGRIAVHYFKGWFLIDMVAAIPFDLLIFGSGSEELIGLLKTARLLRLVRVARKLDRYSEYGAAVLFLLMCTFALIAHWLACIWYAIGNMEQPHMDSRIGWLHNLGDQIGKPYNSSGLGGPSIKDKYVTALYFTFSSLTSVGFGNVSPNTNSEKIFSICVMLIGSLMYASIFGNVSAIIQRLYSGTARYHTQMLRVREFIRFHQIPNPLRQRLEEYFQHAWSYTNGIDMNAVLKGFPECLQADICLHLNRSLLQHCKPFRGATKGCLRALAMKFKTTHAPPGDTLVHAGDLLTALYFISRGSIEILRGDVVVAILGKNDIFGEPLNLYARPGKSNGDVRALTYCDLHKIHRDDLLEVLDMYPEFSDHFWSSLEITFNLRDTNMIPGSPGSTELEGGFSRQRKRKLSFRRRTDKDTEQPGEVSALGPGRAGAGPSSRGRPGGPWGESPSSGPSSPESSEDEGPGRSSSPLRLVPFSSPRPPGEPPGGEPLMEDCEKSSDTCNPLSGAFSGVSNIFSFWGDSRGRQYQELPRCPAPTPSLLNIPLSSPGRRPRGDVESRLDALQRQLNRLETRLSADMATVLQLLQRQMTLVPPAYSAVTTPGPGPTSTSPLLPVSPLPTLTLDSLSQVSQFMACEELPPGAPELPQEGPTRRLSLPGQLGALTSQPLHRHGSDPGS
Histamine H3 receptor (Rattus norvegicus, UniProt Q9QYN8), sequence (Q9QYN8 whole entry): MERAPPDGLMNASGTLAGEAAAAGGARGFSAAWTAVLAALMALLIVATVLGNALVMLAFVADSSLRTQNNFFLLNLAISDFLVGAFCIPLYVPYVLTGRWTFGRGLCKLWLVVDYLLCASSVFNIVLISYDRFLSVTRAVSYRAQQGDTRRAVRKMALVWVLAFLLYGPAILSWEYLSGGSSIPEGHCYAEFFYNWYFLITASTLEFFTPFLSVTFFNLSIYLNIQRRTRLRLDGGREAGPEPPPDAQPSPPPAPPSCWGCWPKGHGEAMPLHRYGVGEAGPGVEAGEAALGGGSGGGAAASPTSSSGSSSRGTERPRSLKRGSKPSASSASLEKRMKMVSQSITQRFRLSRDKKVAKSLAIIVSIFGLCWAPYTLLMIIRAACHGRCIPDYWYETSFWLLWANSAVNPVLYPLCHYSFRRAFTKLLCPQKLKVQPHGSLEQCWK
Histamine H3 receptor (Mus musculus, UniProt P58406), sequence (P58406 whole entry): as the sequence (Q9QYN8 whole entry) above, with T15A, A286T, A290G, R387H, I389V counted along it
Histamine H1 receptor, sequence (P35367 whole entry): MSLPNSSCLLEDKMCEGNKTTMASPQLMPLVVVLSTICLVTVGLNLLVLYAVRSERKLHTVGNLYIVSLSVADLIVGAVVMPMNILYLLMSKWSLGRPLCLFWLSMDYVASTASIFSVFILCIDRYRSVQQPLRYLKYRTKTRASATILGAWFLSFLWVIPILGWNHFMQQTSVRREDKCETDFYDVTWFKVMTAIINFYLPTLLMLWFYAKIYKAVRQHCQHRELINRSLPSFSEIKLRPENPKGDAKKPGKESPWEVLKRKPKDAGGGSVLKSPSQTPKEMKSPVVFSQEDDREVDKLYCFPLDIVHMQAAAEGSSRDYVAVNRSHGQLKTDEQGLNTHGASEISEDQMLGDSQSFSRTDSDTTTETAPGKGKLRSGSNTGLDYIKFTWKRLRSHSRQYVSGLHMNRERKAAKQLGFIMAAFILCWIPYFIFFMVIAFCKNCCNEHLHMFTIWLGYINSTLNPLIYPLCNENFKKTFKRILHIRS
Histamine H2 receptor, sequence (P25021 whole entry): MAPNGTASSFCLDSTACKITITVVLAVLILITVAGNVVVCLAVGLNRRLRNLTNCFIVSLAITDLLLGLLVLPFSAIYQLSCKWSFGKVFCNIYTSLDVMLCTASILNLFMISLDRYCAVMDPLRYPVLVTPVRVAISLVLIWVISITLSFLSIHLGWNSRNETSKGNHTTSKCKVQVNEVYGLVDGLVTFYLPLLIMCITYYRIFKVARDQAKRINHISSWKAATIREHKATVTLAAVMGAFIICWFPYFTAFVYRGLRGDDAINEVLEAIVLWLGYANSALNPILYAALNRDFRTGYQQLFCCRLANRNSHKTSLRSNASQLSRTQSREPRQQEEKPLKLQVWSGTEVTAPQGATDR

pIC50 [1]: 6.13
Structure (SMILES): Cc1nc2ccccc2c(=O)n1-c1ccc(OC2CCN(C)CC2)cc1

pIC50 [1]: 8.38
Structure (SMILES): COc1cccc2c(=O)n(-c3ccc(OC4CCN(C5CCC5)CC4)cc3)c(C)nc12
pIC50 [2]: < 5.00

pIC50 [1]: 8.92
Structure (SMILES): Cc1nc2ccc(F)cc2c(=O)n1-c1ccc(OC2CCN(C3CCC3)CC2)cc1
pIC50 [2]: < 5.00

pIC50 [1]: 6.99
Structure (SMILES): Cc1nc2ccccc2c(=O)n1-c1ccc(OC2CCN(C3CCC3)C2)cc1 (configuration not stated)

pIC50 [1]: 8.00
Structure (SMILES): Cc1nc2ccccc2c(=O)n1-c1ccc(OC2CCCN(C3CCC3)CC2)cc1 (configuration not stated)
pIC50 [2]: 5.14

pIC50 [1]: < 6.00
Structure (SMILES): Cc1nc2ccccc2c(=O)n1-c1ccc(OC2CCNCC2)cc1

pIC50 [1]: 8.77
Structure (SMILES): Cc1nc2c(Cl)cccc2c(=O)n1-c1ccc(OC2CCN(C3CCC3)CC2)cc1

pIC50 [1]: 7.37
Structure (SMILES): Cc1nc2ccccc2c(=O)n1-c1ccc(OC2CCN(C3CCCCC3)CC2)cc1

pIC50 [1]: 9.08
Structure (SMILES): Cc1nc2c(F)cccc2c(=O)n1-c1ccc(OC2CCN(C3CCC3)CC2)cc1

pIC50 [1]: 8.82
Structure (SMILES): COc1ccc2nc(C)n(-c3ccc(OC4CCN(C5CCC5)CC4)cc3)c(=O)c2c1
pIC50 [2]: < 5.00

pIC50 [1]: 9.26
Structure (SMILES): CNC(=O)c1ccc(Oc2ccc3c(c2)CCN(C2CCC2)CC3)nc1 [GSK189254]

pIC50 [1]: 9.47
Structure (SMILES): Cc1nc2cccc(Cl)c2c(=O)n1-c1ccc(OC2CCN(C3CCC3)CC2)cc1
pIC50 [2]: < 5.00

pIC50 [1]: 8.49
Structure (SMILES): Cc1nc2ccccc2c(=O)n1-c1ccc(OC2CCN(C3CCCC3)CC2)cc1
pIC50 [2]: < 5.00

pIC50 [1]: 8.82
Structure (SMILES): Cc1nc2ccc(Cl)cc2c(=O)n1-c1ccc(OC2CCN(C3CCC3)CC2)cc1
pIC50 [2]: 5.27

pIC50 [1]: 9.26 | clearance [3]: 0.66 L/h/kg | clearance [4]: 2.64 L/h/kg | AUC(0-inf) [5]: 6200 nM·h | AUC(0-inf) [6]: 50 nM·h | AUC [7]: 1700 nM·h | Cmax [8]: 1.3 µM | Cmax [9]: 0.02 µM | Cmax [10]: 0.38 µM | bioavailability [11]: 53% | bioavailability [12]: 4.8% | F [13]: 37% | concentration at 2 h [14]: 2.4 µM | Drug uptake [15]: 7.6 nmol/g | concentration at 2 h [16]: 0.95 µM | Kp at 2 h [17]: 3.2 | Ratio [18]: 0.13 | Ratio [19]: 1 | Ratio [20]: 1.8 | pKi [21]: 8.17 | pKi [22]: 8.22 | pKi [23]: 8.08 | concentration at 2 h [26]: 0.032 µM | concentration at 2 h [27]: 0.028 µM | Drug uptake [28]: 0.062 nmol/g | Drug uptake [29]: 0.26 nmol/g | Kp at 2 h [30]: 9.4 | pIC50 [34]: < 5.00 | pIC50 [35]: < 5.00 | pIC50 [36]: < 5.00 | Kp at 2 h [37]: 1.9
Structure (SMILES): Cc1nc2cccc(F)c2c(=O)n1-c1ccc(OC2CCN(C3CCC3)CC2)cc1
pIC50 [2]: < 5.00 | Activity [24]: Dose-dependent effect | Activity [25]: >90% | Occ90 [31]: 144 nM | Occ90 [32]: 30 nM | Occ90 [33]: 0.28 nmol/g

pIC50 [1]: 6.09
Structure (SMILES): Cc1nc2ccccc2c(=O)n1-c1ccc(O[C@H]2CC[C@H](N3CCCC3)CC2)cc1

pIC50 [1]: 8.92
Structure (SMILES): COc1cccc2nc(C)n(-c3ccc(OC4CCN(C5CCC5)CC4)cc3)c(=O)c12
pIC50 [2]: < 5.00

pIC50 [1]: 7.43
Structure (SMILES): Cc1nc2ccccc2c(=O)n1-c1ccc(OC2CCN(C3CCCC3)C2)cc1 (configuration not stated)
